Results reported in paper PMC8637822 (RSC Chemical Biology, 2021).
Where a SMILES comes first, the peptide text is derived from it. Bridges are numbered along the chain shown (N, C = ends). [ ]: non-standard residue; d: D form. Bip = N[C@@H](Cc1ccc(-c2ccccc2)cc1)C(=O)O; NMeS = CN[C@@H](CO)C(=O)O

What was measured:
MDM2 = MDM2 (Homo sapiens, UniProt Q00987); test: TR-FRET competition; assay type: binding
SJSA-1 cells [1] = test: SJSA-1 cellular assay; assay type: cell-based; conditions: tested up to 30 μM
MDM4 = biological target: T1, MDM4 (Homo sapiens, UniProt O15151); test: TR-FRET competition; assay type: binding; conditions: His(96) of MDM2 replaced by proline in MDM4
T1 sequence (O15151 2-185): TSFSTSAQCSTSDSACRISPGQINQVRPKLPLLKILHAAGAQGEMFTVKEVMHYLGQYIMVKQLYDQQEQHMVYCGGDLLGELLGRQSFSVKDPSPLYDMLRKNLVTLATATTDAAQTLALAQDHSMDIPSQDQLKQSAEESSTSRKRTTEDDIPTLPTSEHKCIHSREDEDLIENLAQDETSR

SJSA-1 cells [2] = test: WST-1 cell proliferation assay in SJSA-1 cells; assay type: cell-based; conditions: Homo sapiens, SJSA-1, 24 h, read-out: GI50 growth inhibition
Summary of the method: (§1)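 Cells were exposed for 24 h to varying concentrations of the synthesized macrocyclic peptide MDM2 inhibitors, and proliferation was read out by the WST-1 assay. The same test was run in MDM2-dependent SJSA-1 cells and in p53-mutant SW-480 cells, the latter as a control line. A small-molecule MDM2 inhibitor served as the positive control.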

SW-480 cells = test: WST-1 cell proliferation assay in SW-480 cells; assay type: cell-based; conditions: p53-mutant SW-480 cells, 24 hours
Summary of the method: as §1

[3] = system: nuclear MDM2 in SJSA-1 cells; test: MDM2 immunofluorescence; assay type: cell-based; conditions: 4 hours

MDM2, sequence (Q00987 2-188): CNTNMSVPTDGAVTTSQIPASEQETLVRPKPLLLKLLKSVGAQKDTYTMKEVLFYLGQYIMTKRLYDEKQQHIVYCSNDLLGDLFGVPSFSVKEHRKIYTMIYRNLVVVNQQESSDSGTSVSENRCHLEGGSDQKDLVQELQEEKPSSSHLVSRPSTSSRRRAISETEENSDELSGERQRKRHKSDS

With `CC(C)[C@@H]1NC(=O)[C@H](CO)NC(=O)[C@H](CO)NC(=O)[C@H](CO)N(C)C(=O)[C@H](CC(=O)O)NC(=O)[C@H](CO)NC(=O)[C@H](Cc2ccccc2)NC(=O)CSC[C@@H](C(=O)NCC(N)=O)NC(=O)[C@H](CC(N)=O)NC(=O)[C@H](CCCNC(=N)N)NC(=O)[C@H](Cc2ccc(-c3ccccc3)cc2)NC(=O)[C@H](Cc2ccc(-c3ccccc3)cc2)NC(=O)[C@H](CC(N)=O)NC(=O)[C@@H]2CCCN2C1=O` [CMR19] ({CH2CO}-FSD[NMeS]SSVPN[Bip][Bip]RNCG-NH2; thioether N-14) the IC50 (MDM2) was 0.18 nM, the Ki (MDM2) was 0.15 nM and the “cytotoxic response on SJSA-1 cells” value (SJSA-1 cells [1]) was “did not observe any cytotoxic response”. The “loss in affinity for MDM4 versus MDM2” value (MDM4) was “more than thousand fold loss in affinity”.

`COc1cc2c(cc1OC(C)C)[C@H](c1ccc(Cl)cc1)N(c1ccc(N(C)C[C@H]3CC[C@H](N4CCN(C)C(=O)C4)CC3)cc1)C(=O)C2` [CGM097] gave a GI50 (SJSA-1 cells [2]) of ~1000 nM.

`CC(=O)N[C@@H](CSSC[C@H](N)C(=O)NCCOCCOCC(=O)NCCOCCOCC(=O)N[C@H]1CCCCNC(=O)CC[C@@H](C(N)=O)NC(=O)[C@H](CCCNC(=N)N)NC(=O)[C@@H](CCCNC(=N)N)NC(=O)[C@H](CCCNC(=N)N)NC(=O)[C@@H](CCCNC(=N)N)NC(=O)[C@H](CCCNC(=N)N)NC(=O)[C@@H](CCCNC(=N)N)NC(=O)[C@H](CCCNC(=N)N)NC(=O)[C@@H](CCCNC(=N)N)NC(=O)[C@H](CCCNC(=N)N)NC(=O)[C@@H](CCCNC(=N)N)NC1=O)C(=O)NCCCC[C@H](NC(=O)CNC(=O)[C@@H]1CSCC(=O)N[C@@H](Cc2ccccc2)C(=O)N[C@@H](CO)C(=O)N[C@@H](CC(=O)O)C(=O)N(C)[C@@H](CO)C(=O)N[C@@H](CO)C(=O)N[C@@H](CO)C(=O)N[C@@H](C(C)C)C(=O)N2CCC[C@H]2C(=O)N[C@@H](CC(N)=O)C(=O)N[C@@H](Cc2ccc(-c3ccccc3)cc2)C(=O)N[C@@H](Cc2ccc(-c3ccccc3)cc2)C(=O)N[C@@H](CCCNC(=N)N)C(=O)N[C@@H](CC(N)=O)C(=O)N1)C(N)=O` [CMR19-cR10] was tested, and the growth inhibitory effect (SW-480 cells) was “no growth inhibition”.

In the case of `CC(C)[C@@H]1NC(=O)[C@H](CO)NC(=O)[C@H](CO)NC(=O)[C@H](CO)N(C)C(=O)[C@H](CC(=O)O)NC(=O)[C@H](CO)NC(=O)[C@H](Cc2ccccc2)NC(=O)CSC[C@@H](C(=O)NCC(N)=O)NC(=O)[C@H](CC(N)=O)NC(=O)[C@H](CCCNC(=N)N)NC(=O)[C@H](C)NC(=O)[C@H](Cc2ccc(-c3ccccc3)cc2)NC(=O)[C@H](CC(N)=O)NC(=O)[C@@H]2CCCN2C1=O` [MMS95] ({CH2CO}-FSD[NMeS]SSVPN[Bip]ARNCG-NH2; thioether N-14), the IC50 (MDM2) is reported as > 10000 nM, the “binding to MDM2 in the TR-FRET assay” value (MDM2) is reported as “no binding” and the “concentration-dependent enrichment of nuclear MDM2 (quantified fluorescence)” value ([3]; 0.4-10 µM) is reported as “does not”. The “enrichment of MDM2 in the nuclei compared to the DMSO control” value ([3]; 37 °C, immunofluorescence) was “did not result in increased nuclear staining”.
